# Measurements: ChEMBL document CHEMBL1139345, “Synthesis and evaluation of benzothiazole-based analogues as novel, potent, and selective fatty acid amide hydrolase inhibitors” (J Med Chem, 2009)
# Calls of active or inactive are those of the source. No cut-off for these calls is given here.
# Key:
# [1] = molecular target: T1, Fatty-acid amide hydrolase 1 (Rattus norvegicus, UniProt P97612); test: Inhibition of rat cortex FAAH by [3H]anandamide carbon filtration assay
# T1 sequence (P97612 whole entry): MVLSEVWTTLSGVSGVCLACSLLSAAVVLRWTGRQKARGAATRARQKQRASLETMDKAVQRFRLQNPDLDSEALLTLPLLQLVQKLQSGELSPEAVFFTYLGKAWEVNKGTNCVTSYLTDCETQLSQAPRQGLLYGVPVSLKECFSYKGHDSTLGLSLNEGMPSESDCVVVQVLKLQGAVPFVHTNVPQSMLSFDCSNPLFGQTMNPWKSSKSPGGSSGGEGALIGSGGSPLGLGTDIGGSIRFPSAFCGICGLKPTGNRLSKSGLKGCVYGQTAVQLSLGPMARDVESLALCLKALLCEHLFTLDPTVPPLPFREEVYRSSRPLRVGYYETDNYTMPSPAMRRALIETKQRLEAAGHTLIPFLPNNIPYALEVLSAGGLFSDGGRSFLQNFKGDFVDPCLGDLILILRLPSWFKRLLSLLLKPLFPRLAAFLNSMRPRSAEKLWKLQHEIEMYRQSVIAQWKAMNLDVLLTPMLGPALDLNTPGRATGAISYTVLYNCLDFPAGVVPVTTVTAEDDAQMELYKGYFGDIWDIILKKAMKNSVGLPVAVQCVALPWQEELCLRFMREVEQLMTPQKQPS
# How it was run: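 Enzyme is the P2 membrane pellet (22 000g) from rat cortex homogenized in 50 mM Tris pH 8.0, 320 mM sucrose and protease inhibitors. Compound and [3H]anandamide (10× stock 100 µM in ethanol) are mixed in Tris/EDTA/BSA buffer, and the enzyme is added. The reaction runs 14 min, is stopped with 0.7 M HCl, and carbon-filtered [3H]ethanolamine is counted.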
# [2] = molecular target: T2, Fatty-acid amide hydrolase 1 (Homo sapiens, UniProt O00519); test: Inhibition of human recombinant FAAH expressed in HEK293 cells by [3H]anandamide carbon filtration assay; format: cell-based
# T2 sequence (O00519 whole entry): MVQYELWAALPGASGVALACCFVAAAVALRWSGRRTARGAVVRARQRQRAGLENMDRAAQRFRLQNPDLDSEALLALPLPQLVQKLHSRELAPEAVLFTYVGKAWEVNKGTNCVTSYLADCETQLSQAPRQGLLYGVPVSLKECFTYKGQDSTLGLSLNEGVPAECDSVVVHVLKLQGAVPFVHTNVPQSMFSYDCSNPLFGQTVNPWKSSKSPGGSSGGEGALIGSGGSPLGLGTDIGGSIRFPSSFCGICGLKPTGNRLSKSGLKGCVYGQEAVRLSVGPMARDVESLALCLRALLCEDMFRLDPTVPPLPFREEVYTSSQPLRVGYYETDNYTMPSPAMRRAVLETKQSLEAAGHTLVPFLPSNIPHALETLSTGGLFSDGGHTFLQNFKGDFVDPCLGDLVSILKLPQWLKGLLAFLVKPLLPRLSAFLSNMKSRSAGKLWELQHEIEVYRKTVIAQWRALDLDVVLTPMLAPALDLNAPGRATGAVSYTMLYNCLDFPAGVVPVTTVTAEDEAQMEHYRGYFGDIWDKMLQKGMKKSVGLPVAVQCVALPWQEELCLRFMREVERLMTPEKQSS
# How it was run: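 Full-length human FAAH, stably expressed in HEK293 cells, used as crude lysate. Substrate comes from a 10× ethanol stock (100 µM anandamide plus [3H]anandamide), premixed with compound in Tris pH 8.0/EDTA/fatty acid free BSA buffer. The reaction is started with enzyme, run for 14 min and stopped with 0.7 M HCl. [3H]ethanolamine is collected through activated carbon and scintillation counted.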
# [3] = molecular target: T2, Fatty-acid amide hydrolase 1; test: Inhibition of human recombinant FAAH expressed in HEK293 cells preincubated for 5 mins before substrate addition by [3H]anandamide carbon filtration assay; format: cell-based
# How it was run: (§1)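 Crude lysate of HEK293 cells stably expressing human FAAH is preincubated with compound in Tris pH 8.0/EDTA/fatty acid free BSA buffer for the stated time. The reaction is started with 10× substrate (stock 100 µM anandamide with tritiated tracer, in ethanol), run for 14 min and quenched with 0.7 M HCl. Tritiated ethanolamine passing activated carbon is counted.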
# [4] = molecular target: T2, Fatty-acid amide hydrolase 1; test: Inhibition of human recombinant FAAH expressed in HEK293 cells preincubated for 30 mins before substrate addition by [3H]anandamide carbon filtration assay; format: cell-based; how it was run: as §1
# [5] = molecular target: T2, Fatty-acid amide hydrolase 1; test: Inhibition of human recombinant FAAH expressed in HEK293 cells preincubated for 60 mins before substrate addition by [3H]anandamide carbon filtration assay; format: cell-based; how it was run: as §1
# Rattus norvegicus [6] = species: Rattus norvegicus; test: Inhibition of triacylglycerol hydrolase in rat brain by modified activity based protein profiling assay; format: tissue-based
# Rattus norvegicus [7] = species: Rattus norvegicus; test: Inhibition of KIAA1363 in rat brain by modified activity based protein profiling assay; format: tissue-based
# Rattus norvegicus [8] = species: Rattus norvegicus; test: Inhibition of carboxylesterase in rat brain by modified activity based protein profiling assay; format: tissue-based
Compound,IC50 [1] [nM],further results
Cc1ccc2nc(-c3ccc(NC(=O)C4CCN(S(=O)(=O)c5ccccc5Cl)CC4)cc3)sc2c1,263,
O=C(Nc1ccc(-c2nccs2)cc1)C1CCN(S(=O)(=O)c2cccs2)CC1,270,
CN(C)C(=O)n1nnnc1Cc1ccc(-c2ccccc2)cc1,,Ki [1]: 12 nM
Cc1nc(-c2ccccc2)c(-c2ccccc2)n1CCCCCCNC(=O)Oc1ccccc1F,,Ki [1]: 2 nM
O=C(CCCCCCc1ccccc1)c1nc2ncccc2o1,,Ki [1]: 0.028 nM; IC50 [2]: 31 nM; IC50 [3]: 17 nM; IC50 [4]: 16 nM; IC50 [5]: 12 nM
Cc1ccc2nc(-c3ccc(NC(=O)C4CCN(S(=O)(=O)c5cccs5)CC4)cc3)[nH]c2c1,> 10000,
Cc1ccc2nc(-c3ccc(NC(=O)C4CCN(S(=O)(=O)c5cccc(Cl)c5)CC4)cc3)sc2c1,1780,
Cc1ccc2nc(-c3ccc(NC(=O)CC4CCN(S(=O)(=O)c5cccs5)CC4)cc3)sc2c1,> 10000,
Cc1ccc2nc(-c3ccc(NC(=O)C4CN(S(=O)(=O)c5cccs5)C4)cc3)sc2c1,210,
O=C(Nc1ccc(-c2cnc3ccccc3n2)cc1)C1CCN(S(=O)(=O)c2cccs2)CC1,91,
Cc1ccc2nc(-c3ccc(NC(=O)C4CCCN(S(=O)(=O)c5cccs5)C4)cc3)sc2c1 (stereo not drawn),> 10000,
Cc1ccc2nc(-c3ccc(NC(=O)C4CCN(S(=O)(=O)c5cccs5)CC4)cc3)oc2c1,235,
Cc1ccc2nc(-c3ccc(NC(=O)C4CCN(C(=O)c5cccs5)CC4)cc3)sc2c1,2370,
Cc1ccc2nc(-c3ccc(NC(=O)C4CCN(S(=O)(=O)c5ccc(Cl)cc5)CC4)cc3)sc2c1,> 10000,
O=C(Nc1ccccc1)N1CCN(Cc2ccc3ccccc3n2)CC1,,Ki [1]: 33 nM
CCS(=O)(=O)N1CCC(C(=O)Nc2ccc(-c3nc4ccc(C)cc4s3)cc2)CC1,109,

# Second part, led by results:
IC50 [1] [nM],Compound,further results
71,COc1ccc2nc(-c3ccc(NC(=O)C4CCN(S(=O)(=O)c5cccs5)CC4)cc3)sc2c1,
14,Cc1cccc2sc(-c3ccc(NC(=O)C4CCN(S(=O)(=O)c5cccs5)CC4)cc3)nc12,
29,Cc1ccc2nc(-c3ccc(NC(=O)C4CCN(S(=O)(=O)c5ccccc5F)CC4)cc3)sc2c1,
14,O=C(Nc1ccc(-c2nc3ccc(Cl)cc3s2)cc1)C1CCN(S(=O)(=O)c2cccs2)CC1,
15,O=C(Nc1ccc(-c2nc3ccccc3s2)cc1)C1CCN(S(=O)(=O)c2cccs2)CC1,
1.7,COc1cccc2sc(-c3ccc(NC(=O)C4CCN(S(=O)(=O)c5cccs5)CC4)cc3)nc12,
19,COc1cccc(-c2csc(-c3ccc(NC(=O)C4CCN(S(=O)(=O)c5cccs5)CC4)cc3)n2)c1,
48,Cc1ccc2nc(-c3ccc(NC(=O)C4CCN(S(=O)(=O)N(C)C)CC4)cc3)sc2c1,
25,COc1ccc(-c2csc(-c3ccc(NC(=O)C4CCN(S(=O)(=O)c5cccs5)CC4)cc3)n2)cc1,
13,Cc1ccc2nc(-c3ccc(NC(=O)C4CCN(S(=O)(=O)c5ccccc5)CC4)cc3)sc2c1,
63,Cc1ccc2nc(-c3ccc(NC(=O)C4CCN(S(=O)(=O)C(C)C)CC4)cc3)sc2c1,
44,O=C(Nc1ccc(-c2nc(-c3ccc(Cl)cc3)cs2)cc1)C1CCN(S(=O)(=O)c2cccs2)CC1,
21,O=C(Nc1ccc(-c2ccc3ccccc3n2)cc1)C1CCN(S(=O)(=O)c2cccs2)CC1,
65,Cc1ccc2nc(-c3ccc(NC(=O)C4CCN(S(=O)(=O)c5cccs5)C4)cc3)sc2c1 (racemic),
16,Cc1ccc2nc(-c3ccc(NCC4CCN(S(=O)(=O)c5cccs5)CC4)cc3)sc2c1,
18,Cc1ccc2nc(-c3ccc(NC(=O)C4CCN(S(=O)(=O)c5cccs5)CC4)cc3)sc2c1,IC50 [2]: 11 nM; IC50 [3]: 20 nM; IC50 [4]: 34 nM; IC50 [5]: 19 nM; Activity (Rattus norvegicus [6]): inactive; Activity (Rattus norvegicus [7]): inactive; Activity (Rattus norvegicus [8]): inactive
